# High-throughput results deposited in PubChem by Broad Institute.
# ARNT-TACC3 inh – disruptors of ARNT/TACC3 protein interaction, primary screen, biochemical, AlphaScreen, single concentration; AlphaScreen His-ARNT PAS-B/GST-TACC3 binding, luminescence; TACC3 fragment carries E629A point mutation; inhibition, % at 9.99 µM; 390,000 tested, 0.66% active; Transforming acidic coiled-coil-containing protein 3 (Homo sapiens), Q9Y6A5;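 active = mean inhibition of replicates at least 50% and at least half of replicates each reaching 50%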;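 note: 0% = complete ARNT plus TACC3 wells and 100% = ARNT alone without TACC3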
# SR-BI DiI-HDL act – activators of SR-BI mediated DiI-HDL uptake, primary screen, ldlA[mSR-BI] CHO cells, DiI fluorescence; 320,000 tested, 0.096% active; activation, % at 12.5 µM; 3 h; 100 = double the neutral-control signal; AID 504775, 2011;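 active = mean replicate activation of at least 60% and every replicate at or above 60%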;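 note: 0% = median plate neutral-control signal and 100% = twice that signal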
#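 Material: SR-BI-overexpressing, LDLR-lacking CHO cells | Dosing: Single compound concentration, delivered by pin transfer | Probe or stimulus: Labelled HDL, 10 µg/mL | Signal: Bottom-read cell fluorescence after medium removal, ex 550/em 595 nm | Schedule: 3 h, 37 °C | Evaluation: HDL uptake via cellular fluorescence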
# CAL PDZ FP-1 – CAL PDZ peptide-binding inhibitors, primary screen, biochemical, fluorescence polarization, Cer-tagged CAL PDZ, HTS; Golgi-associated PDZ and coiled-coil motif-containing protein (Homo sapiens), Q9HD26; purified CAL PDZ, TMR-peptide fluorescence polarization, 1 h; inhibition, % at 20 µM; 330,000 tested, 0.02% active; AID 504414, 2011;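 active = highest replicate inhibition of at least 40%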;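 note: plate controls were DMSO neutral control wells for no effect and unlabeled competitor peptide control wells for full effect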
#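 Control set: unlabelled peptide and DMSO controls / Material: purified CerCALP PDZ construct / Timing: 1 h incubation at room temperature before polarization reading / Doses: 20 µM, one dose / Detection: fluorescence polarization (mP)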
# miR-122 sensor – miR-122 Renilla sensor signal increase in Huh7, primary screen, miR-122 inhibitor project, cell-based, single point, plate reader; Huh7 miR-122 Renilla luciferase sensor, 48 h; neutral wells = 0, positive control = 100; activation (reporter increase), % at 12.5 µM; 340,000 tested, 0.3% active; AID 602342, 2012;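 active = mean replicate activation score at least 90 and every replicate individually at or above 90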;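 note: higher luciferase means less miR-122 activity so hits act as miR-122 inhibitors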
# SR-BI HDL uptake – inhibitors of SR-BI mediated HDL lipid uptake, primary screen, ldlA[mSR-BI] cells, fluorescence, single point. Scavenger receptor class B member 1 (Mus musculus), Q61009. ldlA[mSR-BI] CHO cells, DiI-HDL uptake fluorescence, 3 h. inhibition, % at 12.5 µM. 320,000 tested, 0.96% active. AID 488896, 2010;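 active = mean replicate inhibition of at least 70% and a set share of replicates each scoring 70 or more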;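 note: 0% = median of neutral control wells and 100% = median of positive control wells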
# Target sequence (Q61009 whole entry, looked up): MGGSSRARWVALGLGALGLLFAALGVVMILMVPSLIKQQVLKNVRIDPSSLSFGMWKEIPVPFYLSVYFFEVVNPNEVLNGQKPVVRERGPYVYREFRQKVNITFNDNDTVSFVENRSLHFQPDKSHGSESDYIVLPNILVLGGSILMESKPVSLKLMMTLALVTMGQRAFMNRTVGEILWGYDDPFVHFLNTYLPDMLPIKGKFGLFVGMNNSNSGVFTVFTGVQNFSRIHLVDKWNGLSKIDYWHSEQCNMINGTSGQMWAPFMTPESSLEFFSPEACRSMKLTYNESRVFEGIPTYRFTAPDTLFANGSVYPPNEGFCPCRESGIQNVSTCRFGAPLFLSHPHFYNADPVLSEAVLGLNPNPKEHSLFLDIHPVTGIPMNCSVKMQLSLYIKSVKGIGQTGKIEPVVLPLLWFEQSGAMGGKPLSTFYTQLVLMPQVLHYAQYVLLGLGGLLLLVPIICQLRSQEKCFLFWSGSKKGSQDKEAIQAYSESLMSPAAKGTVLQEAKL
# CAL PDZ FP-2 – untagged CAL PDZ binding inhibitors, primary screen, biochemical, fluorescence polarization, HTS. Golgi-associated PDZ and coiled-coil motif-containing protein (Homo sapiens), Q9HD26. purified CAL PDZ, TMR-peptide fluorescence polarization, 1 h. 300,000 tested, 0.92% active. inhibition, % at 24.9 µM;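 active = mean inhibition of at least 30% with at least half of replicates also reaching 30%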;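 note: 0% = DMSO neutral control and 100% = excess unlabeled competitor peptide PRC23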
# The depositor's hits bear a star; ? = inconclusive; nt = not tested or not shown; + = active, no number; [ ] = dose if it differs, or a comment. Rows were chosen to be rich in hits. Some 2.1% of all compounds tested hit in one or more screens of this group.
SMILES,ARNT-TACC3 inh,SR-BI DiI-HDL act,CAL PDZ FP-1,miR-122 sensor,SR-BI HDL uptake,CAL PDZ FP-2
CC(=O)Nc1ccc2c(c1)C(=O)N(C)[C@H]1CC[C@@H](CC(=O)NCc3ccccc3)O[C@H]1CO2,-3,nt,nt,8[16.7 µM],nt,nt
Cc1cccc(NS(=O)(=O)c2cccc(C(=O)N3CCCCCCC3)c2)c1,-2,-11,-3,163*,11,2
COCCOC(=O)N1C(=O)[C@@]2(c3ccccc31)[C@H](c1ccccc1OCCO)N1[C@H](c3ccccc3)[C@H](c3ccccc3)OC(=O)[C@H]1[C@@H]2C(N)=O,28,nt,nt,nt,nt,nt
O=C(Nc1ccc(N2CCCC2)c(Cl)c1)c1ccc([N+](=O)[O-])cc1,-2,-75,-4,nt,75*,14
Cc1cc(=O)[nH]c(N/N=C/C2=C(N3CCOCC3)C(=C\c3ccc(Cl)cc3)/CC2)n1,24*,-60,-2,17,60,1
CCOC(=O)C1=C(COC(=O)/C=C/c2ccc(Cl)cc2)NC(=O)NC1C (stereo not drawn),-6,0,-2,7,0,-2
O=C(CC(c1ccccc1)c1ccccc1)Nc1ccncc1,0,-8,-3,-4,8,81*
Cc1ccccc1-c1ccc([C@@H]2[C@@H](CO)N3CCCCN(S(C)(=O)=O)C[C@@H]23)cc1,-1,nt,nt,-2[16.7 µM],nt,nt
C[C@@H]1CN([C@@H](C)CO)C(=O)c2cccc(NC(=O)Nc3ccccc3)c2O[C@H]1CN(C)Cc1ccc(C(F)(F)F)cc1,-28,nt,nt,115*[16.7 µM],nt,nt
CN1CCN(C(=O)C[C@H]2C[C@H]3c4cc(NC(=O)c5ccc6c(c5)OCO6)ccc4O[C@H]3[C@H](CO)O2)CC1,7,nt,nt,5[16.7 µM],nt,nt
CNS(=O)(=O)c1ccc(N=Cc2c(C)[nH]n(-c3ccc(C)cc3C)c2=O)cc1,4,4,-1,7,-4,1
CCN(CC)c1ccc(/C=N/NC(=O)c2ccco2)c(O)c1,74*,-40,-1,nt,40,-2
C=CCNC(=S)NCc1ccccc1OC,-1,11,0,nt,-11,70*
O=C(N/N=C/c1c[nH]c2ccccc12)c1cc(-c2ccc3ccccc3c2)n[nH]1,14,-73,-2,nt,73*,-4
C[C@H](O)C#Cc1ccc2c(c1)O[C@H](CN(C)CC1CC1)[C@H](C)CN([C@@H](C)CO)S2(=O)=O,nt,nt,nt,-4[16.7 µM],nt,nt
O=C(Nc1ccc(Cl)c(Cl)c1)N[C@@H]1CC[C@H](CCNC(=O)c2ccc(F)cc2)O[C@@H]1CO,5,nt,nt,-4[16.7 µM],nt,nt
O=C(C[C@@H]1CC[C@H](NS(=O)(=O)c2ccc(F)cc2)[C@H](CO)O1)NC1CCC1,10,nt,nt,nt,nt,nt
Cn1c(SCC(=O)Nc2nccs2)nnc1-c1ccccn1,3,16,1,-3,-16,-6
O=C(Nc1ccc(N2CCCC2)cc1)c1ccc2ccccc2c1,-1,-88,-1,12,88*,1
COc1ccc(-c2[nH]ncc2N=Nc2cc(C)cc(C)c2)cc1,7,-84,-5,nt,84*,-2
Cc1ccc(C2=NN3C(C(=O)c4ccccc4)Oc4ccccc4C3C2)cc1 (stereo not drawn),4,5,-2,114*,-5,3
Cc1noc(C)c1NC(=O)N(C)C[C@H]1Oc2ccc(NC(=O)Nc3ccc(F)cc3)cc2CC(=O)N([C@H](C)CO)C[C@H]1C,3,nt,nt,-1[16.7 µM],nt,nt
CCC(C)c1ccccc1NC(=O)c1cc2cccc([N+](=O)[O-])c2[nH]1 (stereo not drawn),nt,nt,nt,17,nt,nt
COCC1=C(C(=O)OC(C)OC(=O)OC(C)C)N2C(=O)[C@@H](NC(=O)/C(=N\OC)c3csc(N)n3)[C@H]2SC1 (stereo partly drawn),29,-88,0,-3,88*,-1
C=CCn1c2ccccc2c(=O)c2cc(C#Cc3cc(OC)cc(OC)c3)ccc21,5,-87,-3,0,87*,-1
SMILES,ARNT-TACC3 inh,SR-BI DiI-HDL act,CAL PDZ FP-1,miR-122 sensor,SR-BI HDL uptake,CAL PDZ FP-2
C[C@@H]1CN([C@@H](C)CO)C(=O)c2cc(NS(=O)(=O)c3ccc(F)cc3)ccc2O[C@H]1CN(C)C(=O)Nc1ccc(F)cc1,2,nt,nt,-1[16.7 µM],nt,nt
Cc1ccc(NS(=O)(=O)c2ccc(Cl)c(N=Nc3c(O)[nH]c(=O)[nH]c3=O)c2)cc1Cl,-2,-9,0,57,9,31*
Cc1sc(NC(=O)/C=C/C(=O)O)c(C(N)=O)c1-c1ccc(C(C)(C)C)cc1,-4,7,-2,nt,-7,-1
CN(C)CC#Cc1ccc([C@H]2[C@@H](CO)N3CCCCN(C(=O)C4CCCC4)C[C@@H]23)cc1,0,nt,nt,-25[16.7 µM],nt,nt
OCCNc1ncnc2c1c(-c1ccccc1)c(-c1ccccc1)n2Cc1ccco1,18,15,-2,-7,-15,66*
COc1ccc(NC(=O)CSc2c(C)nn(-c3nnc(C)c(=O)[nH]3)c2C)cc1,60*,19,-2,-1,-19,0
CCCCCC(=O)NC(NC(=S)Nc1ccc(S(N)(=O)=O)cc1)C(Cl)(Cl)Cl (stereo not drawn),-1,?,-3,12,-159,-2
O=[N+]([O-])c1cc2c(cc1/C=N\NS(=O)(=O)c1ccccc1)OCO2,-1,9,0,-7,-9,-2
O=C(NCC(F)(F)F)[C@@H]1[C@@H](CO)[C@@H]2Cn3c(cccc3=O)[C@@H]2N1C(=O)C1CCC1,-12,nt,nt,-4[16.7 µM],nt,nt
O=C(N[C@H]1CC[C@@H](CCNC(=O)C2CCOCC2)O[C@H]1CO)c1ccccn1,-6,nt,nt,nt,nt,nt
CN(C)c1ccc2c(c1)[C@@H]1C[C@H](CC(=O)NCC3CC3)O[C@@H](CO)[C@@H]1O2,28,nt,nt,1[16.7 µM],nt,nt
CN(C)c1ccc(C=C2C(=O)OC(C)(C(C)(C)C)OC2=O)cc1 (stereo not drawn),+,-72,nt,-3,?,-8
CCOc1ccc(NC(=O)c2ccc(N3CC4CC(C3)c3cccc(=O)n3C4)c(NC(=O)CCN3CCOCC3)c2)cc1 (stereo not drawn),-44,10,-3,1,-10,-6
C[C@@H]1CCCCO[C@@H](CN(C)C(=O)Cc2ccccc2)[C@H](C)CN([C@H](C)CO)C(=O)c2cc(NS(=O)(=O)c3ccc(Cl)cc3)ccc2O1,nt,nt,nt,-14[16.7 µM],nt,nt
Cc1cccc2sc(NNC(=O)c3ccc(S(=O)(=O)N4CC(C)CC(C)C4)cc3)nc12 (stereo not drawn),49*,-131,0,nt,131*,-6
Cc1ccc(Nc2cc(C)nn2-c2nc(C)cc(=O)[nH]2)cc1,63*,32,-1,-24,-32,-1
CCn1c(C)c(C)c2cc(C(=O)Nc3cccc(Cl)c3)ccc21,-1,-101,1,-5,101*,-1
COc1cccc(S(=O)(=O)Nc2ccc3c(c2)[C@H]2C[C@@H](CC(=O)NCC(F)(F)F)O[C@@H](CO)[C@H]2O3)c1,0,nt,nt,1[16.7 µM],nt,nt
